Measured values as given in ChEMBL document CHEMBL3526129, “Species differences in tissue distribution and enzyme activities of arylacetamide deacetylase in human, rat, and mouse” (Drug Metab Dispos, 2012).

Columns and labels:
Format in all cases: ADME
[1] = substrate: CO[C@H]1/C=C/O[C@@]2(C)Oc3c(C)c(O)c4c(O)c(c(/C=N/N5CCN(C)CC5)c(O)c4c3C2=O)NC(=O)/C(C)=C\C=C\[C@H](C)[C@H](O)[C@@H](C)[C@@H](O)[C@@H](C)[C@H](OC(C)=O)[C@@H]1C; assay: (§1) Activity of AADAC in human liver microsome
Procedure, shortened: (§2)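 Hydrolase activity of tissue microsomes in 0.2 ml mixtures of 100 mM potassium phosphate (pH 7.4). Microsomal protein: 0.4 mg/ml for flutamide (0.025–0.75 mM) and phenacetin (0.05–4 mM); 0.5 mg/ml for rifampicin (0.005–1 mM). Products measured were FLU-1, p-phenetidine and 25-deacetylrifampicin, within linear ranges. Three independent experiments.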

[2] = substrate: CCOc1ccc(NC(C)=O)cc1; assay: as §1; procedure, shortened: as §2
[3] = substrate: CCOc1ccc(NC(C)=O)cc1; assay: Activity of AADAC in human lung microsome; procedure, shortened: as §2
[4] = substrate: CO[C@H]1/C=C/O[C@@]2(C)Oc3c(C)c(O)c4c(O)c(c(/C=N/N5CCN(C)CC5)c(O)c4c3C2=O)NC(=O)/C(C)=C\C=C\[C@H](C)[C@H](O)[C@@H](C)[C@@H](O)[C@@H](C)[C@H](OC(C)=O)[C@@H]1C; assay: (§3) Activity of AADAC in human jejunum microsome; procedure, shortened: as §2
[5] = substrate: CCOc1ccc(NC(C)=O)cc1; assay: as §3; procedure, shortened: as §2
[6] = substrate: CO[C@H]1/C=C/O[C@@]2(C)Oc3c(C)c(O)c4c(O)c(c(/C=N/N5CCN(C)CC5)c(O)c4c3C2=O)NC(=O)/C(C)=C\C=C\[C@H](C)[C@H](O)[C@@H](C)[C@@H](O)[C@@H](C)[C@H](OC(C)=O)[C@@H]1C; assay: (§4) Activity of human recombinant AADAC
Procedure, shortened: (§5)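 Sf21 insect cells were infected with baculovirus carrying intact human, rat or mouse AADAC, harvested after 7 days, and homogenized by freeze-thaw. Homogenate was incubated in 100 mM potassium phosphate (pH 7.4). Flutamide (0.025–0.75 mM) used 0.4 mg/ml; phenacetin (0.05–4 mM) used 0.4 mg/ml for human and 0.2 mg/ml for rat or mouse; rifampicin (0.005–1 mM) used 0.5 mg/ml. Activity was normalized to immunoblot-derived AADAC expression units. Triplicate determinations.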

[7] = substrate: CCOc1ccc(NC(C)=O)cc1; assay: as §4; procedure, shortened: as §5
[8] = substrate: CCOc1ccc(NC(C)=O)cc1; assay: Activity of AADAC in human kidney microsome; procedure, shortened: as §2
[9] = substrate: CCOc1ccc(NC(C)=O)cc1; assay: Activity of mouse recombinant AADAC; procedure, shortened: as §5
[10] = substrate: CCOc1ccc(NC(C)=O)cc1; assay: Activity of AADAC in mouse liver microsome; procedure, shortened: as §2
[11] = substrate: CCOc1ccc(NC(C)=O)cc1; assay: Activity of AADAC in mouse kidney microsome; procedure, shortened: as §2
[12] = substrate: CCOc1ccc(NC(C)=O)cc1; assay: Activity of AADAC in mouse jejunum microsome; procedure, shortened: as §2
[13] = substrate: CCOc1ccc(NC(C)=O)cc1; assay: Activity of AADAC in mouse lung microsome; procedure, shortened: as §2
[14] = substrate: CCOc1ccc(NC(C)=O)cc1; assay: Activity of AADAC in rat lung microsome; procedure, shortened: as §2
[15] = substrate: CCOc1ccc(NC(C)=O)cc1; assay: Activity of AADAC in rat liver microsome; procedure, shortened: as §2
[16] = substrate: CCOc1ccc(NC(C)=O)cc1; assay: Activity of AADAC in rat kidney microsome; procedure, shortened: as §2
[17] = substrate: CCOc1ccc(NC(C)=O)cc1; assay: Activity of AADAC in rat jejunum microsome; procedure, shortened: as §2
[18] = substrate: CCOc1ccc(NC(C)=O)cc1; assay: Activity of rat recombinant AADAC; procedure, shortened: as §5

B1: Arylacetamide deacetylase (Homo sapiens) (protein)
chain: MGRKSLYLLIVGILIAYYIYTPLPDNVEEPWRMMWINAHLKTIQNLATFVELLGLHHFMDSFKVVGSFDEVPPTSDENVTVTETKFNNILVRVYVPKRKSEALRRGLFYIHGGGWCVGSAALSGYDLLSRWTADRLDAVVVSTNYRLAPKYHFPIQFEDVYNALRWFLRKKVLAKYGVNPERIGISGDSAGGNLAAAVTQQLLDDPDVKIKLKIQSLIYPALQPLDVDLPSYQENSNFLFLSKSLMVRFWSEYFTTDRSLEKAMLSRQHVPVESSHLFKFVNWSSLLPERFIKGHVYNNPNYGSSELAKKYPGFLDVRAAPLLADDNKLRGLPLTYVITCQYDLLRDDGLMYVTRLRNTGVQVTHNHVEDGFHGAFSFLGLKISHRLINQYIEWLKENL
- Km [1]: 0.4 mM
- Vmax [1]: 0.000273 µmol/min/mg
- Km [2]: 3.3 mM
- Vmax [2]: 0.0036 µmol/min/mg
- Km [3]: 7.4 mM
- Vmax [3]: 0.0008 µmol/min/mg
- Km [4]: 0.3 mM
- Vmax [4]: 0.000212 µmol/min/mg
- Km [5]: 2.5 mM
- Vmax [5]: 0.01 µmol/min/mg
- Km [6]: 0.2 mM
- Km [7]: 1.8 mM
- Km [8]: 2.3 mM
- Vmax [8]: 0.0004 µmol/min/mg

B2: Arylacetamide deacetylase (Mus musculus) (protein)
chain: MGKTISLLISVVLVAYYLYIPLPDAIEEPWKVVWETAFVKIGTDLASFGELLGISHFMETIQLLMSFQEVPPTSDEHVTVMETAFDSVPVRIYIPKRKSMALRRGLFYIHGGGWCLGSAAHFSYDTLSRWTAHKLDAVVVSTDYGLAPKHHFPRQFEDVYRSLRWFLQEDVLEKYGVDPRRVGVSGDSAGGNLAAAVTQQLIQDPDVKIKLKVQALIYPALQALDTNVPSQQEGSHFPVLTRSLMVRFWSEYFTTDRGLEKAMLLNQHVPMESSHLLQFVNWSSLLPERYKKSPVYKNPTPGSSELAQKYPGFIDVKACPLLANDNILHHLPKTYIITCQYDVLRDDGLMYVKRLQNVGVHVTHHHVEDGFHGTFSFPGLKLSERMKNQYLSWLIKNL
- Km [9]: 1.6 mM
- Km [10]: 9.8 mM
- Vmax [10]: 0.0171 µmol/min/mg
- Km [11]: 7.1 mM
- Vmax [11]: 0.0029 µmol/min/mg
- Km [12]: 11.2 mM
- Vmax [12]: 0.0014 µmol/min/mg
- Km [13]: 2.9 mM
- Vmax [13]: 0.0001 µmol/min/mg

B3: Arylacetamide deacetylase (Rattus norvegicus) (protein)
chain: MGRTIFLLISVVLVAYYIYIPLPDDIEEPWKIILGNTLLKLGGDLASFGELLGLNHFMDTVQLFMRFQVVPPTSDENVTVMETDFNSVPVRIYIPKRKSTTLRRGLFFIHGGGWCLGSAAYFMYDTLSRRTAHRLDAVVVSTDYGLAPKYHFPKQFEDVYHSLRWFLQEDILEKYGVDPRRVGVSGDSAGGNLTAAVTQQILQDPDVKIKLKVQALIYPALQALDMNVPSQQENSQYPLLTRSLLIRFWSEYFTTDRDLEKAMLLNQHVPVEFSHLLQFVNWSSLLPQRYKKGYFYKTPTPGSLELAQKYPGFTDVKACPLLANDSILHHLPMTYIITCQYDVLRDDGLMYVKRLQNTGVHVTHHHIEDGFHGALTLPGLKITYRMQNQYLNWLHKNL
- Km [14]: 5.3 mM
- Vmax [14]: 0.0001 µmol/min/mg
- Km [15]: 29.8 mM
- Vmax [15]: 0.0059 µmol/min/mg
- Km [16]: 9.3 mM
- Vmax [16]: 0.0006 µmol/min/mg
- Km [17]: 4.6 mM
- Vmax [17]: 0.0003 µmol/min/mg
- Km [18]: 5.8 mM
